Sampled rows, rich in hits. Any-hit rate of the full collection: about 5.4%.
E coli WT exp – growth inhibitors of wild-type E. coli, primary screen, strain BW25113, expanded library, OD600; OD600 absorbance; 98,000 compounds, 0.15% hits; AID 710, 2007; growth inhibition, % at 100 µM;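 active = growth inhibition above about 50% at one test dose, limit read from the data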;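 note: growth measured after 20 h incubation at 37 °C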
PostGolgi yeast – phenotypic screen on post-Golgi transport, primary screen; inhibition, % at 10 µM; 98,000 compounds, 0.9% hits; AID 739, 2007; post-Golgi transport phenotypic cell assay;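 note: yeast cells grown in 1536-well plates; yeast grown about 18 h at 30C before absorbance read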
PLAP act – PLAP enzyme activators, biochemical, luminescence, HTS; 96,000 compounds, 1.2% hits; purified PLAP enzyme, luminescent substrate read-out; stronger effect = higher value; activation fold at 20 µM; Alkaline phosphatase, placental type (Homo sapiens), P05187; in the data active = activation fold above about 2
Ecoli tolC – growth inhibitors of E. coli tolC mutant, primary screen, strain BW25113 ΔtolC::kan, 384-well. 65,000 compounds, 2.2% hits. growth inhibition, % at 10 µM (by protocol). OD615;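 active = growth inhibition at or above a cutoff equal to the mean over every tested compound plus 3 SD, cut at about 60% in these data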;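 note: growth measured after 20 h incubation at 37 °C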
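signal = optical density read at 615 nm | test system = E. coli ΔtolC::kan strain BW25113 | timing = 20 h compound exposure of bacteria at 37 °C | buffer or medium = LB medium plus 50 µg/mL kanamycin | compound dosing = 10 µM final, single dose | evaluation = % inhibition of E. coli growth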
PostGolgi ctrl – growth inhibition of yeast control strain, primary screen, counter-screen for post-Golgi transport modulator project. efflux-deficient yeast background strain, growth absorbance A615, 16 h. inhibition, % at 10 µM. 98,000 compounds, 5% hits
HePTP inhibitor – inhibitors of human HePTP phosphatase, primary screen, biochemical, absorbance, leukemia target. 110,000 compounds, 0.64% hits. inhibition, % at 20 µM. recombinant HePTP phosphatase activity, OD absorbance. AID 521, 2006; in the data active = inhibition above about 50%
Target sequence (P35236 whole entry, looked up): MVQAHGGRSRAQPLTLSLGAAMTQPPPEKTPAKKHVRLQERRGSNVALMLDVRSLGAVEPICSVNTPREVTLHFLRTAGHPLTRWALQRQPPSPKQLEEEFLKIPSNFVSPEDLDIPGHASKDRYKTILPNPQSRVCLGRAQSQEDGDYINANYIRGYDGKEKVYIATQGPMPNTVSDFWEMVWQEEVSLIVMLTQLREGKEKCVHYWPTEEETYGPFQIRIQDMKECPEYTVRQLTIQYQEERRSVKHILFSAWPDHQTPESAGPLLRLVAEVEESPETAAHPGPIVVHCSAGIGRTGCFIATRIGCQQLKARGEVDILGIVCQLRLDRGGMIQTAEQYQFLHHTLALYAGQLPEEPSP
Hits are given with their value; n = inactive; x = no result given. Cut-off read from the data, not from the text of the source, unless noted: active = inhibition above about 30%; inactive = the rest.

SMILES	E coli WT exp	PostGolgi yeast	PLAP act	Ecoli tolC	PostGolgi ctrl	HePTP inhibitor
N/N=c1\sc2ccccc2n1-c1ccccc1	n	n	n	x	30	x
NC(=O)C1(N2CCCCC2)CCN(c2nc(-c3ccc(Br)cc3)cs2)CC1	n	n	n	x	60	x
CCCOc1ccc(C(=O)Nc2ccc(NC(=O)c3ccco3)c(OC)c2)cc1	x	x	x	x	x	n
N#C/C(=C/c1ccc(Sc2ccccc2)o1)c1nc2ccccc2[nH]1	x	x	x	x	x	n
COc1ccc(NS(=O)(=O)c2cc([N+](=O)[O-])ccc2N/N=C\c2c(C)[nH]c3ccccc23)cc1	n	n	n	x	n	x
CCc1nc2nc(C)cc(Nc3cccc(C(F)(F)F)c3)n2n1	n	n	2.4	n	n	n
CCN(CC)S(=O)(=O)c1ccc2oc(SCC(=O)NCc3ccccc3)nc2c1	n	n	n	x	n	x
COc1ccc(C(=O)NC(C(Cl)(Cl)Cl)S(=O)(=O)c2ccc(C)cc2)cc1OC (stereo not drawn)	x	x	x	x	x	n
COc1cccc(C(O)c2nc3ccccc3n2C(C)C)c1 (stereo not drawn)	n	n	2.4	x	n	n
COc1ccc(-c2cc(C(=O)Nc3cnn(Cc4ccccc4C)c3)no2)cc1OC	n	n	n	n	n	n
CC(=O)c1ccc(-n2nnnc2SCC(=O)NNC(=O)c2ccco2)cc1	n	n	2.2	x	43	x
CSCCOC(=O)C1=C(C)NC(=O)CC1c1ccccc1Cl (stereo not drawn)	n	n	n	62	n	n
Cc1c(/C=N/NC(=O)c2cc(=O)[nH]c(=O)[nH]2)c2ccccn2c1C(=O)c1ccccc1	n	n	2.2	x	n	x
O=c1c2ccccc2sn1-c1ccc(S(=O)(=O)N2CCCC2)cc1	n	n	n	n	n	n
CC1CCc2c(sc3ncnc(NCCCOC(C)C)c23)C1 (stereo not drawn)	n	n	n	x	32	x
CN1C(=O)/C(=C\c2ccc(N(C)C)cc2)SC1=S	x	x	x	x	x	n
Cc1cc(C)n(CC2CC(=O)N(c3ccc(Cl)c(Cl)c3)C2=O)n1 (stereo not drawn)	n	n	n	n	n	n
CCCCOc1cccc(-c2cc(C(=O)NNC(=S)NCC)c3ccccc3n2)c1	n	n	n	x	n	x
CCOC(=O)c1ccc(NC(=O)CN(c2ccccc2OCC)S(=O)(=O)c2ccccc2)cc1	x	x	x	x	x	104
Cc1c(-c2nc(N)nc(Nc3ccc(F)cc3)n2)oc2ccccc12	n	n	n	n	40	n
COc1cccc(N2CCN(CC(=O)Nc3nc4c(s3)CC(C)CC4)CC2)c1 (stereo not drawn)	n	n	n	95	n	n
Cc1ccc(SCCNS(=O)(=O)c2ccc(F)cc2)cc1	n	n	n	n	48	n
CCCOc1cccc(C(=O)Nc2cc(NC(=O)c3ccco3)ccc2OC)c1	n	n	n	n	41	n
CCOC(=O)c1ccc(N2C(=O)c3n[nH]c(C)c3C2c2cccnc2)cc1 (stereo not drawn)	n	n	2.3	n	n	n
CCCc1[nH]nc2c1C(c1ccc(OC)c(Cn3nnc4ccccc43)c1)C(C#N)=C(N)O2 (stereo not drawn)	n	n	n	n	n	n
SMILES	E coli WT exp	PostGolgi yeast	PLAP act	Ecoli tolC	PostGolgi ctrl	HePTP inhibitor
CCOc1cccc2cc(-c3nnc(NCc4ccco4)s3)c(=O)oc12	n	n	n	n	n	n
COc1ccc2cc(CCNC(=O)C3CC3)c(=O)[nH]c2c1	n	n	n	n	n	n
Cc1cccc(NC(=O)c2ccccc2O)c1C	n	n	n	n	n	n
COC(=O)c1cc(-c2cccc(Br)c2)nc2ccccc12	x	x	x	x	x	n
Cc1ccc2nc(NC(=O)c3ccc4c(c3)OCO4)sc2c1	n	n	n	x	n	n
CC(C)CC(c1nnnn1Cc1ccco1)N1CCN(c2cccc(Cl)c2)CC1 (stereo not drawn)	n	n	n	n	39.9	n
Cc1[nH]nc2c1C1(C(=O)Nc3ccc([N+](=O)[O-])cc31)C(C#N)=C(N)O2 (stereo not drawn)	n	n	n	x	n	x
COc1ccc2nc3sc(C(=O)NCc4cccs4)c(N)c3cc2c1	n	n	n	n	n	n
Cc1cc(C)cc(N2C(=O)NC(=O)/C(=C\c3ccc(C(=O)O)cc3)C2=O)c1	x	x	x	x	x	n
CCC(=O)Nc1c(C#N)c2nc3ccccc3nc2n1-c1ccccc1C	n	n	x	n	n	n
CCCC1=C(C(=O)OCC)C(c2cc(Cl)cc(OC)c2OCC(=O)OCC)NC(=O)N1 (stereo not drawn)	n	n	n	82.5	n	n
CCC(CC)C(=O)Nc1cc(C)c2c(=O)oc3ccccc3c2n1	n	n	n	n	33.9	n

Assay outcomes (PubChem)
